Data from ChEMBL document CHEMBL1149785, “Synthesis and biological evaluation of helicid analogues as novel acetylcholinesterase inhibitors” (Eur J Med Chem, 2008).
The source made the active and inactive calls. The calls are words filed in the database; no cut-off is given here.

Tests used:
Acetylcholinesterase = Acetylcholinesterase (Electrophorus electricus, UniProt O42275); experiment: Inhibition of Electrophorus electricus AChE by Ellman's method
[1] = target: Cholinesterase (Equus caballus) (UniProt P81908); experiment: Inhibition of horse serum BuChE upto 500 uM by Ellman's method
Sequence of Cholinesterase (Equus caballus) (P81908 whole entry): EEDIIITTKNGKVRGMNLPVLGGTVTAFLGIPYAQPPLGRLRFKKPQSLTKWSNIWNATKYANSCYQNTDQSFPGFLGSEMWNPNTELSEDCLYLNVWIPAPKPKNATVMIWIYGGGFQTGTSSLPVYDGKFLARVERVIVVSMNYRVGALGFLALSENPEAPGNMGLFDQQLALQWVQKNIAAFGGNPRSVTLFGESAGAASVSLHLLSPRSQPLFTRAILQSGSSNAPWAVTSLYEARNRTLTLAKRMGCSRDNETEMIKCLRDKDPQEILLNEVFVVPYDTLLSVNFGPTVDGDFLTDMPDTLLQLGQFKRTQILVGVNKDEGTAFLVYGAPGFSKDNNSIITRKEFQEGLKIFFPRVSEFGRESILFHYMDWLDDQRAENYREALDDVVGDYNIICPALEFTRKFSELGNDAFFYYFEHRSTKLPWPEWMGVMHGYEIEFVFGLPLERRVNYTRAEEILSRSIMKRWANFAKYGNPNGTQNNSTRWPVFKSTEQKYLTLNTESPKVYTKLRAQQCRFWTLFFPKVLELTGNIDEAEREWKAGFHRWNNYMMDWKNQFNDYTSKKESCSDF
Outline: (§1)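 Modified Ellman assay with acetylthiocholine (AChE) or butyrylthiocholine (BuChE) as substrate, from 0.075 M stock solutions, and DTNB from a 0.01 M stock, in phosphate buffer. Enzyme, DTNB and test compound were pre-incubated for 15 min at 37 °C, then substrate was added. Absorbance was read at 412 nm for 1 min. Five concentrations, normally 10^-4 to 10^-9 M, each in triplicate.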

[2] = target: Acetylcholinesterase (Electrophorus electricus) (UniProt O42275); experiment: Inhibition of Electrophorus electricus AChE upto 500 uM by Ellman's method; outline: as §1
Sequence of Acetylcholinesterase (Electrophorus electricus) (O42275 24-633 limits assumed): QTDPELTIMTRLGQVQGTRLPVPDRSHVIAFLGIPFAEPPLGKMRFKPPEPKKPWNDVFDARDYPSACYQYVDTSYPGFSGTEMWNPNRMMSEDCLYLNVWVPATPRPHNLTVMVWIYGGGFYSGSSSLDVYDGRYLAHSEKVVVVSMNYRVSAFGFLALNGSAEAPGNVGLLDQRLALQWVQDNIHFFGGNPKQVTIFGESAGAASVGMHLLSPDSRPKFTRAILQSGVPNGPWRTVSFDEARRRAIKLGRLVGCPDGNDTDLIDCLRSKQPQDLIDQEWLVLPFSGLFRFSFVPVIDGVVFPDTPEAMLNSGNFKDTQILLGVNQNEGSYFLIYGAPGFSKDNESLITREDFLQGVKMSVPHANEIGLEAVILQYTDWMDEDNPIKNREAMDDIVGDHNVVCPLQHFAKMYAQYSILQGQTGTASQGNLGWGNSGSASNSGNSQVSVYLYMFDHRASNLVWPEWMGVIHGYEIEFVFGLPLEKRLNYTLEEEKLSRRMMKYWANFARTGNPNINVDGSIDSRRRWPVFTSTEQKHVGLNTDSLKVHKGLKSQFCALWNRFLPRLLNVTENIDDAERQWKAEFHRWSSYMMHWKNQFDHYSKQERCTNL

[3] = target: 4-aminobutyrate aminotransferase, mitochondrial (Homo sapiens, UniProt P80404); experiment: Inhibition of GABA transaminase
Sequence of 4-aminobutyrate aminotransferase, mitochondrial (P80404 whole entry): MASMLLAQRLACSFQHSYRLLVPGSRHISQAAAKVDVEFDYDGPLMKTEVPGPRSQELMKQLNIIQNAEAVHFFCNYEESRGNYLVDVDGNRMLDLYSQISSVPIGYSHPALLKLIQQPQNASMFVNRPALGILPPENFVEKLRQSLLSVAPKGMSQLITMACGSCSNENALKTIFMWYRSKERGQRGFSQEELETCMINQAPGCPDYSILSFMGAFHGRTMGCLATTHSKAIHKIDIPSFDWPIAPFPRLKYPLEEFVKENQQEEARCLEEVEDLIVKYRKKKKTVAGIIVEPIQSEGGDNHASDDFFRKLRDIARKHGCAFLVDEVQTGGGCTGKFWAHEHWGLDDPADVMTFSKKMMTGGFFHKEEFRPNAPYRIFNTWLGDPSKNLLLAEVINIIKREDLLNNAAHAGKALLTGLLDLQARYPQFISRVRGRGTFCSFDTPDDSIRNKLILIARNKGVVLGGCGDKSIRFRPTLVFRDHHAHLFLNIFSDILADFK

Cholinesterase = Cholinesterase (Equus caballus, UniProt P81908); experiment: Inhibition of horse serum BuChE by Ellman's method
Sequence of Cholinesterase (P81908 whole entry): as the sequence (P81908 whole entry) above

Sequence of Acetylcholinesterase (O42275 whole entry): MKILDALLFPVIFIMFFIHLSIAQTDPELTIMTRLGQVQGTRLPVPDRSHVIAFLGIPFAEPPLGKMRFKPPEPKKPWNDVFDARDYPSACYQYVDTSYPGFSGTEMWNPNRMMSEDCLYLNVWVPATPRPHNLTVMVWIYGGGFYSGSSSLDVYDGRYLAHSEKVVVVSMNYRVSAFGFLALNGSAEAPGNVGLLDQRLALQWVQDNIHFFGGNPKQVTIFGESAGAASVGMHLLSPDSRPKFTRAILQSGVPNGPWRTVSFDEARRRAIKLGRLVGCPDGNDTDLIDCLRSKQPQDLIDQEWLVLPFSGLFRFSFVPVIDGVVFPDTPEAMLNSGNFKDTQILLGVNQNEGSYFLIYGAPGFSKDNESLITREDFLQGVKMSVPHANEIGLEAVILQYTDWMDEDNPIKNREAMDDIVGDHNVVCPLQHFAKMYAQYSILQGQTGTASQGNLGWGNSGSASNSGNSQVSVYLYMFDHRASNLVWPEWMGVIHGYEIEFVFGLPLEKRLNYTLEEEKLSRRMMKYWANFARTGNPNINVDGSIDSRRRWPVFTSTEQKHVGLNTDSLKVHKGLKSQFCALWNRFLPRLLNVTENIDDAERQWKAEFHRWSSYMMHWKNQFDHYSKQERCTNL

Structure (SMILES)	IC50 (Acetylcholinesterase)	Activity [1]	also measured
NC(=O)N/N=C/c1ccc(O[C@@H]2O[C@H](CO)[C@@H](O)[C@H](O)[C@H]2O)cc1	121 µM	inactive	–
CC(=O)OC[C@H]1O[C@@H](O[C@H]2[C@H](OC(C)=O)[C@@H](OC(C)=O)[C@H](Oc3ccc(C=O)cc3)O[C@@H]2COC(C)=O)[C@H](OC(C)=O)[C@@H](OC(C)=O)[C@H]1OC(C)=O	–	inactive	Activity [2]: inactive
CC(=O)OC[C@H]1O[C@@H](Oc2ccc(C=O)cc2)[C@H](OC(C)=O)[C@@H](OC(C)=O)[C@H]1OC(C)=O	45.4 µM	inactive	–
CC(=O)OC[C@H]1O[C@@H](Oc2ccc(/C=N/NC(N)=S)cc2)[C@H](OC(C)=O)[C@@H](OC(C)=O)[C@@H]1OC(C)=O	21.5 µM	inactive	–
CO/N=C\c1ccc(O[C@@H]2O[C@H](COC(C)=O)[C@@H](OC(C)=O)[C@H](OC(C)=O)[C@H]2OC(C)=O)cc1	15.1 µM	inactive	–
CO/N=C\c1ccc(O[C@@H]2O[C@H](CO)[C@@H](O)[C@H](O)[C@H]2O)cc1	0.49 µM	inactive	Ki (Acetylcholinesterase): 0.13 µM
O=Cc1ccc(O)cc1 [4-HYDROXYBENZALDEHYDE]	–	–	IC50 [3]: 33.6 µM
O=Cc1ccc(O[C@@H]2O[C@H](CO)[C@@H](O)[C@H](O)[C@H]2O)cc1	0.45 µM	inactive	Ki (Acetylcholinesterase): 0.73 µM
O=Cc1ccc(O[C@@H]2OC[C@@H](O)[C@@H](O)[C@H]2O)cc1	0.2 µM	inactive	Ki (Acetylcholinesterase): 0.51 µM
O=Cc1ccc(O[C@@H]2OC[C@@H](OC(=O)c3ccccc3)[C@H](OC(=O)c3ccccc3)[C@H]2OC(=O)c2ccccc2)cc1	35 µM	inactive	–
CO/N=C\c1ccc(O[C@@H]2OC[C@@H](OC(=O)c3ccccc3)[C@@H](OC(=O)c3ccccc3)[C@H]2OC(=O)c2ccccc2)cc1	3.08 µM	–	IC50 (Cholinesterase): 45.8 µM
O=Cc1ccc(O[C@@H]2O[C@H](CO)[C@@H](O)[C@@H](O)[C@H]2O)cc1	–	inactive	Activity [2]: inactive
O=Cc1ccc(O[C@@H]2OC[C@@H](OC(=O)c3ccccc3)[C@@H](OC(=O)c3ccccc3)[C@H]2OC(=O)c2ccccc2)cc1	14 µM	–	IC50 (Cholinesterase): 64.3 µM
CC(=O)OC[C@H]1O[C@@H](Oc2ccc(/C=N/NC(N)=O)cc2)[C@H](OC(C)=O)[C@@H](OC(C)=O)[C@@H]1OC(C)=O	143 µM	inactive	–
CC(=O)OC[C@H]1O[C@@H](Oc2ccc(C=O)cc2)[C@H](OC(C)=O)[C@H](OC(C)=O)[C@@H]1OC(C)=O	–	inactive	Activity [2]: inactive
CC(=O)OC[C@H]1O[C@@H](Oc2ccc(C=O)cc2)[C@H](OC(C)=O)[C@@H](OC(C)=O)[C@@H]1OC(C)=O	1.5 µM	inactive	–
OC[C@H]1O[C@@H](Oc2ccc(/C=N/O)cc2)[C@H](O)[C@@H](O)[C@@H]1O	–	inactive	–
NC(=S)N/N=C/c1ccc(O[C@@H]2O[C@H](CO)[C@@H](O)[C@H](O)[C@H]2O)cc1	22.9 µM	inactive	–
NC(=S)N/N=C/c1ccc(O[C@@H]2OC[C@@H](OC(=O)c3ccccc3)[C@@H](OC(=O)c3ccccc3)[C@H]2OC(=O)c2ccccc2)cc1	46.4 µM	–	IC50 (Cholinesterase): 71.8 µM
NC(=O)N/N=C/c1ccc(O[C@@H]2OC[C@@H](OC(=O)c3ccccc3)[C@@H](OC(=O)c3ccccc3)[C@H]2OC(=O)c2ccccc2)cc1	7.07 µM	–	IC50 (Cholinesterase): 48.7 µM
CC(=O)OC[C@H]1O[C@@H](Oc2ccc(/C=N/O)cc2)[C@H](OC(C)=O)[C@@H](OC(C)=O)[C@@H]1OC(C)=O	–	inactive	–
